Experimental data: ChEMBL document CHEMBL1125734, “Antioxidant activity of probucol and its analogues in hypercholesterolemic Watanabe rabbits” (1991)

Legend:
Assay type in all cases: functional
Oryctolagus cuniculus [1] = species: Oryctolagus cuniculus; assay: Compound was evaluated for the ability to lower total serum cholesterol levels in 5 Watanabe heritable hyperlipidemic (WHHL) rabbits on day 84.
Summary of the method: (§1)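 Modified WHHL rabbits (British half-lop × WHHL cross, homozygous LDL-receptor deficient), age 14 ± 1 weeks, fed 100 g/day rabbit chow repelleted with compound at 1% (wt/wt), content checked by HPLC; controls got plain chow (n = 10). Total serum cholesterol measured enzymatically on days 0, 28, 56 and 84; group mean ± SEM (mg/dL).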

[2] = Molar content of compound in low-density lipoprotein (LDL) was obtained from the ratio of molecules to that of LDL particles.
Summary of the method: (§2)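 Day-84 plasma (EDTA) from rabbits fed 1% drug in chow. LDL isolated by sequential ultracentrifugation at d = 1.019–1.063 g/mL, brought back to the original serum volume, and drug measured by HPLC. Molecules per particle calculated from LDL protein, taking apoB (mw 500 000) as one copy per particle. Mean ± SEM.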

Oryctolagus cuniculus [3] = species: Oryctolagus cuniculus; assay: Compound was evaluated for the ability to lower total serum cholesterol levels in 5 Watanabe heritable hyperlipidemic (WHHL) rabbits on day 0.; summary of the method: as §1
Oryctolagus cuniculus [4] = species: Oryctolagus cuniculus; assay: Prevention of Cu2+-induced lipid peroxidation of LDL.
Summary of the method: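 LDL (d 1.019–1.063 g/mL) isolated from each drug-fed rabbit at day 84 and dialyzed against PBS. Incubated with 5 μM CuSO4 (final) at 37 °C for 3 h; reaction stopped with EDTA. 50 μg LDL treated with TCA and 0.67% TBA at 90 °C for 30 min. TBARS read at 532 nm against an MDA standard curve (0–5 nmol).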

Oryctolagus cuniculus [5] = species: Oryctolagus cuniculus; assay: % atherosclerotic lesions in WHHL rabbits.
Summary of the method: (§3)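 WHHL rabbits (homozygous LDL-receptor deficient, British half-lop cross, 14 ± 1 weeks) fed 100 g/day chow containing 1% (wt/wt) drug for 84 days, then killed by iv pentobarbital. Aortas stained with Sudan IV; sudanophilic area in thoracic aorta quantified by digital image analysis from staining density. Values are percent lesion area per group.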

Oryctolagus cuniculus [6] = species: Oryctolagus cuniculus; assay: Compound was evaluated for the ability to lower total serum cholesterol levels in 5 Watanabe heritable hyperlipidemic (WHHL) rabbits on day 28.; summary of the method: as §1
Oryctolagus cuniculus [7] = species: Oryctolagus cuniculus; assay: Compound was evaluated for the ability to lower total serum cholesterol levels in 5 Watanabe heritable hyperlipidemic (WHHL) rabbits on day 56.; summary of the method: as §1
Oryctolagus cuniculus [8] = species: Oryctolagus cuniculus; assay: Compound concentration in serum.
Summary of the method: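 Rabbits fed 1% (wt/wt) drug in chow (100 g/day) for 84 days. Serum taken at sacrifice on day 84 and extracted with ether/ethanol; extract dried under N2, redissolved, and run on reverse-phase C18 HPLC in acetonitrile/water (85/15) at 1.5 mL/min with detection at 240 nm. Results given as μg/mL, mean ± SEM.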

Oryctolagus cuniculus [9] = species: Oryctolagus cuniculus; assay: Compound concentration in low-density lipoprotein (LDL).; summary of the method: as §2
Oryctolagus cuniculus [10] = species: Oryctolagus cuniculus; assay: Compound was evaluated for the ability to lower total serum cholesterol levels in 4 Watanabe heritable hyperlipidemic (WHHL) rabbits on day 28.; summary of the method: as §1
Oryctolagus cuniculus [11] = species: Oryctolagus cuniculus; assay: Compound was evaluated for the ability to lower total serum cholesterol levels in 4 Watanabe heritable hyperlipidemic (WHHL) rabbits on day 84.; summary of the method: as §1
Oryctolagus cuniculus [12] = species: Oryctolagus cuniculus; assay: Percent atherosclerotic lesions in WHHL rabbits.; summary of the method: as §3
Oryctolagus cuniculus [13] = species: Oryctolagus cuniculus; assay: Compound was evaluated for the ability to lower total serum cholesterol levels in 4 Watanabe heritable hyperlipidemic (WHHL) rabbits on day 0.; summary of the method: as §1
Oryctolagus cuniculus [14] = species: Oryctolagus cuniculus; assay: Compound was evaluated for the ability to lower total serum cholesterol levels in 4 Watanabe heritable hyperlipidemic (WHHL) rabbits on day 56.; summary of the method: as §1

Compound | Cholesterol Concentration (Oryctolagus cuniculus [1]) | Molar content (Molecules (LDL particle)-1) [2] | Cholesterol Concentration (Oryctolagus cuniculus [3]) | Lipid peroxidation (nM MDA (mg LDL)-1) (Oryctolagus cuniculus [4]) | Lesion (Oryctolagus cuniculus [5]) | Cholesterol Concentration (Oryctolagus cuniculus [6]) | Cholesterol Concentration (Oryctolagus cuniculus [7]) | Drug Conc (serum) (Oryctolagus cuniculus [8]) | Drug Conc (LDL) (Oryctolagus cuniculus [9]) | Cholesterol Concentration (Oryctolagus cuniculus [10]) | Cholesterol Concentration (Oryctolagus cuniculus [11]) | Lesion (Oryctolagus cuniculus [12]) | Cholesterol Concentration (Oryctolagus cuniculus [13]) | Cholesterol Concentration (Oryctolagus cuniculus [14])
CCCCC(C)(Sc1cc(C)c(O)c(C(C)(C)C)c1)Sc1cc(C)c(O)c(C(C)(C)C)c1 | 1095 mg/dL | 0.7 | 1005 mg/dL | 33 | 81% | 1042 mg/dL | 1079 mg/dL | 6.4 µg/mL | 3 µg/mL | – | – | – | – | –
CC(C)(C)c1cc(SCSc2cc(C(C)(C)C)c(O)c(C(C)(C)C)c2)cc(C(C)(C)C)c1O | 734 mg/dL | 20.3 | 890 mg/dL | 16 | 39% | 905 mg/dL | 766 mg/dL | 135 µg/mL | 65 µg/mL | – | – | – | – | –
CC(C)(Sc1cc(C(C)(C)C)c(O)c(C(C)(C)C)c1)Sc1cc(C(C)(C)C)c(O)c(C(C)(C)C)c1 [PROBUCOL] | – | 11.3 | – | 25 | – | – | – | 56 µg/mL | 41 µg/mL | 728 mg/dL | 698 mg/dL | 47% | 658 mg/dL | 731 mg/dL
CCCC(C)(Sc1cc(C(C)(C)C)c(O)c(C(C)(C)C)c1)Sc1cc(C(C)(C)C)c(O)c(C(C)(C)C)c1 | – | 6.2 | – | 30 | 53% | – | – | 42 µg/mL | 23 µg/mL | 885 mg/dL | 782 mg/dL | – | 685 mg/dL | 796 mg/dL
